Only some compounds are listed: those with a hit (about 3.8% of all), similar ones and a draw of the others.
CSC inhib – cancer stem cell inhibition. cancer stem cell-like cells viability, luminescence. 300,000 tested, 1.1% active. inhibition, % at 7.5 µM; in the data active = inhibition above about 75%; tested in HMLE shEcad cells
Beta apoptosis – beta cell apoptosis inhibition; 300,000 tested, 0.8% active; INS-1E cytokine-induced death, ATP luminescence, 48 h; percent of positive-control rescue, neutral wells zero; AID 435005; protection from apoptosis, % (no concentration beside the values);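 active = Every replicate reaches about 75%, or at least half do and their mean reaches it too, limit read from the data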;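 note: 0% = cytokine-treated negative control wells and 100% = positive control rescue; higher means more ATP so stronger rescue from cytokine killing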
ANO1 block – mouse TMEM16A channel inhibition, primary screen; HEK293 TMEM16A/YFP iodide influx fluorescence, ionomycin; normalized B-score (activity score, 25-100; higher = stronger inhibition) at 10 µM; 310,000 tested, 1.2% active; Q8BHY3; AID 588511;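 active = ratio plate-corrected score three or more library SD toward inhibition, starting fluorescence score within five deviations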;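 note: score derived from kinetic fluorescence span divided by baseline fluorescence per well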
Target sequence (Q8BHY3 whole entry, looked up): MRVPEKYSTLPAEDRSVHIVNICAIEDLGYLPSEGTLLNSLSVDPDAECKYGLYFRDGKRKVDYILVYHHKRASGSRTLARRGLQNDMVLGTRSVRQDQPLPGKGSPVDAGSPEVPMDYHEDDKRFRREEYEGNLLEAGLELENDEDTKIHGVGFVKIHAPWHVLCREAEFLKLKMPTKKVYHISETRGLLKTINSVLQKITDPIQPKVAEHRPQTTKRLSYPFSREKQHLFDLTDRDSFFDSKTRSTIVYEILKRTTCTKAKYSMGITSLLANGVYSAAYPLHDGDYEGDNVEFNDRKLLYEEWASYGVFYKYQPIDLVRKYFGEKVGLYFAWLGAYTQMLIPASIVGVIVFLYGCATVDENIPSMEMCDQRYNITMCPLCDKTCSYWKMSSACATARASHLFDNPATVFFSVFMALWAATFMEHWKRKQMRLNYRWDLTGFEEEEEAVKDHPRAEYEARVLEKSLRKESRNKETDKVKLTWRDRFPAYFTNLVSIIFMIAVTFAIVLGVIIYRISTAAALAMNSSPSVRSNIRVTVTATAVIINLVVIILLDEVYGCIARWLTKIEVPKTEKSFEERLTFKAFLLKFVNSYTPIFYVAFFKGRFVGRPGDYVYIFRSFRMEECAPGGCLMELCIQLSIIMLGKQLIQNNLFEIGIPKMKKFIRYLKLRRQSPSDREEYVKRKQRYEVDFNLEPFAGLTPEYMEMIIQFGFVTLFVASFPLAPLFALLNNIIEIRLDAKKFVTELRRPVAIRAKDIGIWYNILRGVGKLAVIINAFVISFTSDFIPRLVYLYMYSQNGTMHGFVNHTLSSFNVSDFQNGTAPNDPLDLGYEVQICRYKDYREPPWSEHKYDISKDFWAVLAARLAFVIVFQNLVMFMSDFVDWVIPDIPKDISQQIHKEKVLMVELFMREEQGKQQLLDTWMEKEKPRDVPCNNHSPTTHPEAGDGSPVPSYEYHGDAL
TMEM16A act – activators or potentiators of mouse TMEM16A chloride channel; B-score at 10 µM; HEK293 TMEM16A/YFP-H148Q/I152L, iodide quench fluorescence; stronger effect = lower value; 340,000 tested, 0.3% active; Q8BHY3;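 active = fluorescence-ratio B-score plate-corrected deviation score at least 3 library SD below zero, with starting fluorescence score within 5 deviations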;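 note: channel opened by trigger with iodide after compound preincubation; score built on the fluorescence ratio of max minus min over baseline; more negative score means more quench and so TMEM16A activation or potentiation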
MC4R ag barr – agonists of human melanocortin 4 receptor (MC4R) beta-arrestin. 360,000 tested, 0.98% active. activation, % at 8.9 µM. AID 540308. U2OS MC4R beta-arrestin complementation, luminescence; percent of melanotan II response, DMSO zero;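 active = activation above a per-plate cutoff, the mean activation of sample wells on that plate plus 3 SD, cut at about 8% in these data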
MC4R antagonist – antagonists of human melanocortin 4 receptor (MC4R). P32245. MC4R-expressing cells, MTII-stimulated cAMP, LANCE TR-FRET. inhibition, % at 6.5 µM. 360,000 tested, 0.48% active;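 active = inhibition above its plate's cutoff, the mean of tested wells on that plate plus 3 SD, cut at about 29% in these data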;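 note: 0% = Melanotan II alone and 100% = Melanotan II plus saturating MCL0020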
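Assay system: human MC4R-expressing U2OS cells; reagent: Melanotan II stimulation of cells; dosing: 6.5 µM single dose; timing: compound 30 min, challenge 1 h, detection 1 h; signal: TR-FRET cAMP assay; replicates: one well per compound, no replicates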
Numbers without * were called inactive; i = inactive; / = not tested or not shown.

SMILES	CSC inhib	Beta apoptosis	ANO1 block	TMEM16A act	MC4R ag barr	MC4R antagonist
COc1ccc(N(CCCN2C(=O)c3cccc4cccc(c34)C2=O)C(=O)c2ccncc2)cc1	11	-1	i	i	8	-25
CCC(Oc1ccccc1)C(=O)Nc1ncc([N+](=O)[O-])s1 (stereo unspecified)	16	20	25*	i	-2	18
C=C(C)COc1ccc(-c2n[nH]c(C)c2-c2ccc(OC)c(OC)c2)c(O)c1	81*	21	i	i	3	-13
COC(=O)[C@]1(Cc2ccccc2)N[C@H](CN(C)S(=O)(=O)c2ccc(-c3ccccc3)cc2)[C@@H]2C(=O)N(C)C(=O)[C@@H]21	/	5	/	/	0	-5
CN(C(=O)COC(=O)c1ccccc1SCC(=O)N1CCCC1)C1CCS(=O)(=O)C1 (stereo unspecified)	0	-3	i	i	-1	6
O=C1NN(c2ccccc2)C(=O)/C1=C/c1ccc(Sc2cccc3ccccc23)o1	79*	-37	i	i	0	5
COc1cc(CCC(=O)N2CCN(S(=O)(=O)c3ccc(C)cc3)CC2)cc(OC)c1OC	/	-1	/	i	1	-2
CC(=O)N1CCc2cc(S(=O)(=O)CCC(=O)N3CCN(c4cc(C)ccc4C)CC3)ccc21	-2	-4	i	i	-1	0
COc1ccc(CNC(=O)C2CC(c3ccc(OC)cc3)=NO2)cc1 (stereo unspecified)	6	-2	100*	i	-1	-20
COc1ccc(-c2noc(-c3cccnc3)n2)cc1OC	8	-3	i	i	-1	3
O=C(CCN1C(=O)c2ccc([N+](=O)[O-])cc2C1=O)Nc1ccc(O)cc1C(=O)O	23	-6	i	i	-1	-7
CCOC(=O)c1cnc2ccc(OCC)cc2c1N1CCN(c2ccccc2OC)CC1	34	31	i	i	1	32*
Cc1cccc(C)c1-n1cccc1/C=C1/C(=N)N2C(=NC1=O)SN=C2S(C)(=O)=O	35	-8	25*	i	8	7
COc1ccccc1C(CC(=O)Nc1ccc(Cl)cc1)c1ccc(OC(C)C)cc1 (stereo unspecified)	-1	17	i	i	-1	8
Oc1c(C(Nc2nccs2)c2ccc(C(F)(F)F)cc2)ccc2cccnc12 (stereo unspecified)	/	/	/	i	-1	22
C=CCn1c2ccccc2c(=O)c2cc(C#Cc3ccccn3)ccc21	76*	8	/	i	2	9
CCOC(=O)CC(NS(=O)(=O)c1ccc(NC(C)=O)cc1)c1ccc(OCC)cc1 (stereo unspecified)	/	-1	25*	i	1	0
O=C(O)c1cccc(NC(=S)NC(NC(=O)c2cccc([N+](=O)[O-])c2)C(Cl)(Cl)Cl)c1 (stereo unspecified)	-3	10	i	i	0	5
O=C(N/N=C/c1ccccc1)c1c(O)c2ccccc2[nH]c1=O	19	124*	i	i	2	6
CCCCn1c(SCC(N)=O)nnc1-c1ccco1	2	-2	i	i	0	6
C=C(C)c1ccc(C(C)(C)NC(=O)NCc2ccco2)cc1	-10	-8	i	i	0	8
COc1ccc(CCNC(=O)CNS(=O)(=O)c2ccc(Cl)cc2)cc1	2	/	i	i	0	3
Cc1cc(N/N=C/c2c(O)ccc3ccccc23)nc(-c2ccccc2O)n1	42	89*	i	i	1	0
COc1cc(/C=N/NC(=O)CCn2c3ccccc3c3ccccc32)ccc1O	13	3	25*	i	0	2
O=S(=O)(c1cc(F)ccc1F)N1CCN(c2ncnc3ccccc23)CC1	48	104*	/	i	-4	-24
SMILES	CSC inhib	Beta apoptosis	ANO1 block	TMEM16A act	MC4R ag barr	MC4R antagonist
C/C(=N\NC(=S)NCc1ccccc1)c1ccc2c(c1)OCCO2	0	1	25*	i	-2	-2
CO/N=C/NC(=O)NOCc1ccc(Cl)cc1Cl	8	-2	i	i	-1	2
CCc1ccc(Nc2nc(C)cc(C)n2)cc1	-7	-8	i	i	1	4
CCc1ccccc1Oc1nc(NCc2ccccc2)nc2ccsc12	/	/	/	/	-2	6
CC1(C)CC(=O)C=C(c2ccc(COC(=O)c3ccc(-c4ccccc4)cc3)cc2)C1=O	/	/	/	/	0	-1
O=C(OCCCCN1C(=O)c2ccccc2C1=O)c1ccc(S(=O)(=O)N2CCCC2)cc1	-12	-4	25*	i	-2	7
O=C1CCCN1CCCN=c1c([N+](=O)[O-])nn(-c2ccc(Cl)cc2)n1O	/	/	/	-42*	-2	3
COc1ccc(/C=N/N2C(=O)CSC2=S)cc1	5	6	i	i	1	0
Cc1ccc(OCCN2CCN(c3nc(NCc4ccco4)c4ccccc4n3)CC2)cc1	112*	4	i	i	-2	7
O=c1c([N+](=O)[O-])c(N2CCOCC2)c2ccccc2n1Cc1ccccc1	/	/	i	i	-1	-8
Cn1c(=O)c(C#N)c(-c2ccc(F)cc2)c2cc(C(=O)c3cc(Cl)cc(Cl)c3O)cnc21	124*	28	100*	i	-3	15
COc1ccccc1-c1ccc(SCc2ccccc2F)nn1	-4	5	25*	i	5	-6
COc1ccc2cc(C(N)=O)c(=Nc3ccc(C)cc3)oc2c1	0	-3	i	-7.7*	-4	5
O=C(CN1CCC(C(O)(c2ccccc2)c2ccccc2)CC1)Nc1cc(Cl)ccc1Cl	-4	5	i	i	8	32*
Cc1ccc(NS(=O)(=O)c2cc(Br)cnc2N)c(Cl)c1	25	1	i	i	0	8
[O-][n+]1onc2c1CCc1c-2nn(-c2ccccc2Cl)[n+]1[O-]	0	96*	i	i	5	37*
CCCc1cc(C(=O)Nc2ccc(C(=O)c3ccc(F)cc3)cc2)n(C)n1	27	15	100*	i	-1	-5
CCN(CC)C(=O)c1cc([N+](=O)[O-])cc2c1-c1ccc([N+](=O)[O-])cc1C2=C(C#N)C#N	40	89*	i	i	-1	1
Cc1ccc(NC(=O)CSCC(=O)Nc2cccc3ncccc23)cc1	-19	-4	i	i	-4	7
CCOC(=O)c1cnn(-c2cc(C)cc(C)c2)c1N	17	0	i	i	-2	2
Cc1cc(C)c2nc(NNC(=O)c3ccc(S(=O)(=O)N4CCc5ccccc5C4)cc3)sc2c1	104*	87*	i	i	-1	9
COc1ccc(NC(=O)CN(C)C(=O)CCc2ccccc2)cc1	0	-1	i	i	-1	-1
Cc1cc2nc(C)n(CCCNC(=O)Nc3cccc4ccccc34)c2cc1C	-5	39	25*	i	4	8
COc1ccccc1N1CCN(Cc2cc(Br)c(O)c3ncccc23)CC1	77*	102*	i	i	0	-3
CCOC(=O)c1ccc(NC(=S)N2CCC(C(N)=O)CC2)cc1	-2	2	i	i	-2	9

Screens (PubChem BioAssay)
